Active and inactive are the calls of the source.
Key:
[1] = molecular target: Cannabinoid receptor 1 (Rattus norvegicus) (UniProt P20272); assay: Antagonist activity at Long-Evans rat striatal membrane CB1 receptor assessed as blockade of Hu210-induced increase in GTPgammaS binding; format: functional
Summary of the method: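 Membranes (10 μg) came from striatum (CB1) or spleen (CB2). They were tested in GTPγS-binding or adenylyl cyclase assays with Hu-210 and test ligand (0–1 μM), or with Hu-210 curves with or without 10 μM peptide; a 1 μM single-point combination was also used. Mean ± SE of triplicates.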

[2] = molecular target: Cannabinoid receptor 1 (Homo sapiens) (UniProt P21554); assay: Antagonist activity at CB1 receptor expressed in HEK293 cells assessed as blockade of secreted alkaline phosphatase activity at 1 uM after 6 hrs relative to control; format: functional, cell-based
Summary of the method: (§1)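 HEK-293 cells transfected with 5 μg pCRE-SeAP plus 1 μg Flag-tagged CB₁ or CB₂ receptor, 30,000 cells/well, serum-starved 16–18 h. Stimulated 6 h in serum-free medium with 10 μM forskolin and 100 nM agonist, without or with 1 μM test peptide. Supernatant diluted in pH 7.2 buffer, heated 65°C 20 min, then CSPD chemiluminescence read. Mean ± SEM, n = 6.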

[3] = molecular target: T1, Alpha-2A adrenergic receptor (Homo sapiens) (UniProt P08913); assay: Antagonist activity at alpha2A adrenergic receptor expressed in HEK293 cells assessed as blockade of secreted alkaline phosphatase activity at 1 uM after 6 hrs relative to control; format: functional, cell-based
T1 sequence (whole entry): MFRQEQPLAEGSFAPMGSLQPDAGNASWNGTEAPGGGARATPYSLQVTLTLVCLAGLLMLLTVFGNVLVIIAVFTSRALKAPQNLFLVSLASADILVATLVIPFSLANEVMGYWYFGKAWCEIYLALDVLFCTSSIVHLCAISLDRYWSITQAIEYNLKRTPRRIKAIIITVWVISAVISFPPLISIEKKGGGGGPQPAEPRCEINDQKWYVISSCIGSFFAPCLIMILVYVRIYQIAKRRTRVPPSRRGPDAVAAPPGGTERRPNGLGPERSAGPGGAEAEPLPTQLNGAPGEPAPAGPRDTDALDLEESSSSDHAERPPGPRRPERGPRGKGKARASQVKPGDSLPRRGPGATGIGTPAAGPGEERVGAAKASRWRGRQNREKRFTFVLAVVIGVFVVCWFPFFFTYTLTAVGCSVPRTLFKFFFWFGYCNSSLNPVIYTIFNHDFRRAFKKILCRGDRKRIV
Summary of the method: (§2)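 HEK-293 cells transiently co-transfected with pCRE-SeAP and a Flag-tagged receptor, 30,000 cells/well on poly-L-lysine. They were serum-starved 16–18 h, then exposed 6 h in serum-free medium to 10 μM forskolin (omitted for β2) plus the receptor agonist (100 nM), with or without peptide (1 μM). Heat-treated supernatant SeAP was read by CSPD chemiluminescence. Mean ± SEM, n = 6.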

[4] = molecular target: Mu-type opioid receptor (Homo sapiens) (UniProt P35372); assay: Antagonist activity at mu opioid receptor expressed in SKNSH cells at 100 nM by ELISA relative to control; format: functional, cell-based; design: scale not given: the % may be the effect or the level left
[5] = molecular target: Delta-type opioid receptor (Homo sapiens) (UniProt P41143); assay: Antagonist activity at delta opioid receptor expressed in HEK293 cells assessed as blockade of deltorphin 2-mediated decrease in secreted alkaline phosphatase activity at 1 uM after 6 hrs relative to control; format: functional, cell-based; summary of the method: as §2
[6] = molecular target: Cannabinoid receptor 2 (Homo sapiens) (UniProt P34972); assay: Antagonist activity at CB2 receptor expressed in HEK293 cells assessed as blockade of secreted alkaline phosphatase activity at 1 uM after 6 hrs relative to control; format: functional, cell-based; summary of the method: as §1
[7] = molecular target: T2, Type-1 angiotensin II receptor (Homo sapiens) (UniProt P30556); assay: Antagonist activity at AT1 angiotensin receptor expressed in SKNSH cells at 100 nM by ELISA relative to control; format: functional, cell-based; design: scale not given: the % may be the effect or the level left
T2 sequence (whole entry): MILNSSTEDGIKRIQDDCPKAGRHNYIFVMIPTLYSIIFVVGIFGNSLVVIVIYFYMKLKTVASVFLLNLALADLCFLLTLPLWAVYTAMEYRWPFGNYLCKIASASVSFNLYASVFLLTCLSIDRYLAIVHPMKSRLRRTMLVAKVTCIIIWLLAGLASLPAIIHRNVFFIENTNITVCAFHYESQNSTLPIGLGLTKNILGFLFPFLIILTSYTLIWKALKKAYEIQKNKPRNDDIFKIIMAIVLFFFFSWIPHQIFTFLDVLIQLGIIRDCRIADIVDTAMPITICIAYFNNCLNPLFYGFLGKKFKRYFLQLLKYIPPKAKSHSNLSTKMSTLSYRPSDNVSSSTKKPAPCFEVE

[8] = molecular target: Cannabinoid receptor 1 (Homo sapiens) (UniProt P21554); assay: Antagonist activity at CB1 receptor expressed in SKNSH cells assessed as blockade of Hu210-induced increase in antibody recognition at 100 nM by ELISA relative to control; format: functional, cell-based; design: scale not given: the % may be the effect or the level left
[9] = molecular target: Beta-2 adrenergic receptor (Homo sapiens) (UniProt P07550); assay: Antagonist activity at beta2 adrenergic receptor expressed in SKNSH cells assessed as blockade of isoproterenol-induced increase in antibody recognition at 100 nM by ELISA relative to control; format: functional, cell-based; design: scale not given: the % may be the effect or the level left
[10] = molecular target: Cannabinoid receptor 1 (Homo sapiens) (UniProt P21554); assay: Antagonist activity at CB1 receptor expressed in HEK293 cells assessed as blockade of Hu210-mediated decrease in secreted alkaline phosphatase activity at 1 uM after 6 hrs relative to control; format: functional, cell-based; summary of the method: as §2
[11] = molecular target: Cannabinoid receptor 2 (Homo sapiens) (UniProt P34972); assay: Antagonist activity at CB2 receptor expressed in HEK293 cells assessed as blockade of Hu210-mediated decrease in secreted alkaline phosphatase activity at 1 uM after 6 hrs relative to control; format: functional, cell-based; summary of the method: as §2
[12] = molecular target: Delta-type opioid receptor (Homo sapiens) (UniProt P41143); assay: Antagonist activity at delta opioid receptor expressed in HEK293 cells assessed as blockade of secreted alkaline phosphatase activity at 1 uM after 6 hrs relative to control; format: functional, cell-based; summary of the method: as §2
Mus musculus = assay: Effect on motor coordination in C57BL/6 mouse at […], ip after 1 hrs; format: functional, organism-based
[13] = molecular target: T2, Type-1 angiotensin II receptor (Homo sapiens); assay: Antagonist activity at AT1 angiotensin receptor expressed in HEK293 cells assessed as blockade of angiotensin 2-mediated decrease in secreted alkaline phosphatase activity at 1 uM after 6 hrs relative to control; format: functional, cell-based; summary of the method: as §2
Rattus norvegicus [14] = assay: Antihyperalgesic effects in Wistar rat assessed as reduction of carrageenan-induced paw pressure at 10 ug/kg, intraplantar after 3 hrs; format: functional, organism-based
Summary of the method: (§3)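 Male Wistar rats (200 g) received carrageenan 200 μg/paw intraplantar in saline into the right hind paw. Peptide was given at the same time: intraplantar 10 μg/paw, intrathecal 0.5 or 5 μg/kg, or oral 50 or 100 μg/kg; saline-treated rats served as controls. Paw-pressure withdrawal threshold (force ramp 16 g/s) was read at 0 and 3 h. n = 6–8.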

Rattus norvegicus [15] = assay: Antihyperalgesic effects in Wistar rat assessed as reduction of carrageenan-induced paw pressure at 50 ug/kg, po after 3 hrs; format: functional, organism-based; summary of the method: as §3

Chain of Cannabinoid receptor 1 (Homo sapiens) (P21554 whole entry): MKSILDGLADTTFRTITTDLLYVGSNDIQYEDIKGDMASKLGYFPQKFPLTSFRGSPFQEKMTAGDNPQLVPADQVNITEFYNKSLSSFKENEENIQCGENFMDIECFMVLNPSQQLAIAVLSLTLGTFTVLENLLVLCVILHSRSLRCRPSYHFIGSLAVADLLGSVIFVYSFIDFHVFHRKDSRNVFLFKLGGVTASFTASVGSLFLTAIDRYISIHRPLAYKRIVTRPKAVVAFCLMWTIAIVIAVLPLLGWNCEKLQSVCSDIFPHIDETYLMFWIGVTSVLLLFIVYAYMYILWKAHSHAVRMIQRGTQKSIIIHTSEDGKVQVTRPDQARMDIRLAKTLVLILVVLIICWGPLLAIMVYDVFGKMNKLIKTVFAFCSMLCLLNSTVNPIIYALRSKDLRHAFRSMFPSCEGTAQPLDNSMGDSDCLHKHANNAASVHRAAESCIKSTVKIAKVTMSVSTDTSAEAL
Chain of Cannabinoid receptor 2 (Homo sapiens) (P34972 whole entry): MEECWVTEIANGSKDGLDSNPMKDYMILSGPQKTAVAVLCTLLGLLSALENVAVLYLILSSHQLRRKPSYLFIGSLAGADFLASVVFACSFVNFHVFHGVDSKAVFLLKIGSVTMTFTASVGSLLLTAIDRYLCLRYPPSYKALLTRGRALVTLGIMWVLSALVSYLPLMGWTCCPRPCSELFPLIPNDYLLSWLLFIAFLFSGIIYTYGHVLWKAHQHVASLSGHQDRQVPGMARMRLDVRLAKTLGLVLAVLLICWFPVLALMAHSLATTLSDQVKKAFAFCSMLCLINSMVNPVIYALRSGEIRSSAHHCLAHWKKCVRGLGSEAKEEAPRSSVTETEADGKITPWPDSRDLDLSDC
Chain of Delta-type opioid receptor (Homo sapiens) (P41143 whole entry): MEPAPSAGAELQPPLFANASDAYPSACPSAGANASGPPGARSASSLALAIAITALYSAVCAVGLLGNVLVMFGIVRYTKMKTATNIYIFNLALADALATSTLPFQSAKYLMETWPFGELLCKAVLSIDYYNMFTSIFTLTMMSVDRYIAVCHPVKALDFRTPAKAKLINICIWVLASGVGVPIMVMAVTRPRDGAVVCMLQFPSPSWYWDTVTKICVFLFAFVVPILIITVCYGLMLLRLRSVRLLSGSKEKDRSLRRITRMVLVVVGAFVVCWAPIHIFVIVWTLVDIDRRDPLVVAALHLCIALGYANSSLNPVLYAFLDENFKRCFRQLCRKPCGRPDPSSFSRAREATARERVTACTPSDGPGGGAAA
Chain of Cannabinoid receptor 1 (Rattus norvegicus) (P20272 whole entry): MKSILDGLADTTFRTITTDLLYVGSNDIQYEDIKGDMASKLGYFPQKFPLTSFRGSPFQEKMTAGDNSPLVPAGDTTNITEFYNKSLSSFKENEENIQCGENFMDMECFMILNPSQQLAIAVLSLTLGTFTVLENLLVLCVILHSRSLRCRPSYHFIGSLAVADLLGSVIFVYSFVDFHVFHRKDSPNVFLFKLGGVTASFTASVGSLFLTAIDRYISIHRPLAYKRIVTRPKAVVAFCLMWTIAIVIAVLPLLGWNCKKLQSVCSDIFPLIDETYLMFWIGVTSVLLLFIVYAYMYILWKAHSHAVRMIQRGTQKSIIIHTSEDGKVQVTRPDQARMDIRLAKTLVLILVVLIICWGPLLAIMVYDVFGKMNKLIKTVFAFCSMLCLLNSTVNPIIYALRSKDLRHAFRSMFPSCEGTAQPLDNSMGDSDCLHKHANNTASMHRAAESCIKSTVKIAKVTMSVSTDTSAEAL
Chain of Mu-type opioid receptor (Homo sapiens) (P35372 whole entry): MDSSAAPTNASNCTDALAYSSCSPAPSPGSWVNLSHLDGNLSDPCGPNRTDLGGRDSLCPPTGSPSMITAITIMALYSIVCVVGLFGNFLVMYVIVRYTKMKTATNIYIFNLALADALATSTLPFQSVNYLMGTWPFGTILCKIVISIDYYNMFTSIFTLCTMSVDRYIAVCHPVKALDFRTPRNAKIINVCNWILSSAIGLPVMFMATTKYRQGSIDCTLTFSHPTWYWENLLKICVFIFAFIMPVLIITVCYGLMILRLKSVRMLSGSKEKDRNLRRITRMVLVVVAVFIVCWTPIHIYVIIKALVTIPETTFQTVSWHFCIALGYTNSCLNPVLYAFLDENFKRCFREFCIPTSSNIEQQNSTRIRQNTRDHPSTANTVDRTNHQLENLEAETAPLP
Chain of Beta-2 adrenergic receptor (Homo sapiens) (P07550 whole entry, looked up): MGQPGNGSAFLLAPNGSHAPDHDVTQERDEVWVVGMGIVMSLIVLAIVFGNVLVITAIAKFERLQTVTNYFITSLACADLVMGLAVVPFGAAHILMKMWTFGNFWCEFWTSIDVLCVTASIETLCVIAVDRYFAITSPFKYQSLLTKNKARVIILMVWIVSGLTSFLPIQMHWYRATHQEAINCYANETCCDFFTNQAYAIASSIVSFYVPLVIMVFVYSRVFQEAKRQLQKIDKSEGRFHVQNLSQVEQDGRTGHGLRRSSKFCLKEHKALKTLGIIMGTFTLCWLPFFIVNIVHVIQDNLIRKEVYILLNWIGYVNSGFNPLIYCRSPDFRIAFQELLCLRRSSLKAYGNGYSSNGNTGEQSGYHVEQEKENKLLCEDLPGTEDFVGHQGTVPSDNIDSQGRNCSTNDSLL

Activity [1]: Active
Activity [2]: 1.15
Activity [3]: 0.92
Activity [4]: 106%
Activity [5]: 0.59
Activity [6]: 0.94
Activity [7]: 110%
Activity [8]: 102%
Activity [9]: 157%
Activity [10]: 1.07
Activity [11]: 0.85
Activity [12]: 0.9
Activity [13]: 1.02
SMILES: CC(C)C[C@H](NC(=O)[C@H](Cc1ccccc1)NC(=O)[C@H](CCCCN)NC(=O)[C@H](Cc1ccccc1)NC(=O)[C@H](CC(N)=O)NC(=O)[C@@H](NC(=O)[C@@H]1CCCN1)C(C)C)C(=O)N[C@@H](CO)C(=O)N[C@@H](Cc1cnc[nH]1)C(=O)O [HEMOPRESSIN]
Activity (Mus musculus): inactive
Activity (Rattus norvegicus [14]): Active
Activity (Rattus norvegicus [15]): Active
